Measured values from ChEMBL document CHEMBL2062426 (J Med Chem, 2012).

Assays:
Neutrophil collagenase = Neutrophil collagenase (Homo sapiens, UniProt P22894); assay: Inhibition of MMP8 using (7-methoxycoumarin-4-yl)acetyl-Pro-Leu-Gly-Leu-(3-(2,4-dinitrophenyl)-L-2,3-diaminopropionyl)Ala-Arg-NH2 as substrate incubated for 30 mins prior to substrate addition measured for 10 mins by fluorometry
Method in brief: (§1)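 Activated MMP-8 or MMP-9 (2 nM) was preincubated with inhibitor (10 pM–1 mM) in 50 mM Tris-HCl pH 7.5 with 0.2 M NaCl, 5 mM CaCl2, 20 μM ZnSO4 and 0.05% Brij 35 at 37 °C for 30 min. Fluorogenic substrate (10 μL of 50 μM into 90 μL) was then added. Rates from the first 10 min were plotted against inhibitor concentration, and values are the mean of three experiments.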

[1] = molecular target: Matrix metalloproteinase-9 (Homo sapiens, UniProt P14780); assay: Inhibition of MMP9 using (7-methoxycoumarin-4-yl)acetyl-Pro-Leu-Gly-Leu-(3-(2,4-dinitrophenyl)-L-2,3-diaminopropionyl)Ala-Arg-NH2 as substrate incubated for 30 mins prior to substrate addition measured for 10 mins by fluorometry; method in brief: as §1
Collagenase 3 = Collagenase 3 (Homo sapiens, UniProt P45452); assay: Inhibition of MMP13 using (7-methoxycoumarin-4-yl)acetyl-Pro-Leu-Gly-Leu-(3-(2,4-dinitrophenyl)-L-2,3-diaminopropionyl)Ala-Arg-NH2 as substrate incubated for 30 mins prior to substrate addition measured for 10 mins by fluorometry
[2] = molecular target: 72 kDa type IV collagenase (Homo sapiens, UniProt P08253); assay: Inhibition of MMP2 using (7-methoxycoumarin-4-yl)acetyl-Pro-Leu-Gly-Leu-(3-(2,4-dinitrophenyl)-L-2,3-diaminopropionyl)Ala-Arg-NH2 as substrate incubated for 30 mins prior to substrate addition measured for 10 mins by fluorometry
Chain of 72 kDa type IV collagenase (P08253 whole entry): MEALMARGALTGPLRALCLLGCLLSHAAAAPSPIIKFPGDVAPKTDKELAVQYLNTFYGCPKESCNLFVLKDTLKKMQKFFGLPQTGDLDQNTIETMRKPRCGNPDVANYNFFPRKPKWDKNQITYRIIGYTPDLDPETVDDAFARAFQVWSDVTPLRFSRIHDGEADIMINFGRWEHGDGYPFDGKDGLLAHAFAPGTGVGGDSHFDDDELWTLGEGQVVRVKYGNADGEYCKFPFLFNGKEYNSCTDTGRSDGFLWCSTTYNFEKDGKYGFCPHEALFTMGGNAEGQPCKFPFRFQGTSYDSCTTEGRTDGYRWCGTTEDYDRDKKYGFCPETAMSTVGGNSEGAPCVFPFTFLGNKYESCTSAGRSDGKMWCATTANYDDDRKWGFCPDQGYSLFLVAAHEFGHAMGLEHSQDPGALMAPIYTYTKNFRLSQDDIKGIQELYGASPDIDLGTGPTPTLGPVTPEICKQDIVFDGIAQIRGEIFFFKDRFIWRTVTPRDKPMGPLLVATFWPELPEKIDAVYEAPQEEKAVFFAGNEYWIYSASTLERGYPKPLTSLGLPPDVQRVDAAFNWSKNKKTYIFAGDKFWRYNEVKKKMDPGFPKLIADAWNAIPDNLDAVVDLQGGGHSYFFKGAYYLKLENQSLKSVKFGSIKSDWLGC

Chain of Matrix metalloproteinase-9 (P14780 whole entry): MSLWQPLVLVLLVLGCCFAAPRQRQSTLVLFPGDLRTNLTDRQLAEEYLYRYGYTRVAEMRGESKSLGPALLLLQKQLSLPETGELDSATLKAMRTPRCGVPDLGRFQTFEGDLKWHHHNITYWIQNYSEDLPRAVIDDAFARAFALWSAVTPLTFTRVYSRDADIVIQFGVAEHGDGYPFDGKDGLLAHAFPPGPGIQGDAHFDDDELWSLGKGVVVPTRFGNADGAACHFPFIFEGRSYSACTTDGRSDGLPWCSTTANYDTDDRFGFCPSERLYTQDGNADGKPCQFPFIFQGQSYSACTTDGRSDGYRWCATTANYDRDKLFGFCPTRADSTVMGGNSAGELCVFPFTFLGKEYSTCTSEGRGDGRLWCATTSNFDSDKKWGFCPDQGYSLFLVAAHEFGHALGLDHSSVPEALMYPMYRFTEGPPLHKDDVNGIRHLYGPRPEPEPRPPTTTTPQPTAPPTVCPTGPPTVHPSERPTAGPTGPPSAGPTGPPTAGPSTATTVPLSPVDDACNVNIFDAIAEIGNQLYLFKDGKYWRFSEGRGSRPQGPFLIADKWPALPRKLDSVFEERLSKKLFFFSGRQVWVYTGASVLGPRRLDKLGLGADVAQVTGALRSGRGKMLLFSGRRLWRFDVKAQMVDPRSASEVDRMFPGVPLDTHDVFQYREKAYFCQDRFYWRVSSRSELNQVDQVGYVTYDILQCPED
Chain of Neutrophil collagenase (P22894 whole entry): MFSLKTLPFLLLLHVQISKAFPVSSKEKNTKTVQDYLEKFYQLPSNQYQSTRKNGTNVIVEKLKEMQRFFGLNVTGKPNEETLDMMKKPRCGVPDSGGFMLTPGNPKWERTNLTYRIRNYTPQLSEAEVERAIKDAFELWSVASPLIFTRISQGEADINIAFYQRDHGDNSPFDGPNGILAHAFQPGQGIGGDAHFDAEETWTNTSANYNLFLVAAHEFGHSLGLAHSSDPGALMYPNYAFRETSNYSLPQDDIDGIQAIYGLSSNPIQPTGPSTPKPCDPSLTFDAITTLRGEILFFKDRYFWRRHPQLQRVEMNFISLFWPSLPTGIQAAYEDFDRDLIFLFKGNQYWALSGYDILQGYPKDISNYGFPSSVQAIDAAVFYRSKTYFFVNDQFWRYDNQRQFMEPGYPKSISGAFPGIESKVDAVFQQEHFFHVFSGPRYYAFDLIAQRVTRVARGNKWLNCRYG

Row | IC50 (Neutrophil collagenase) [nM] | IC50 [1] [nM] | IC50 (Collagenase 3) [nM] | IC50 [2] [nM] | SMILES
1 | 0.03 | 0.06 | 0.02 | 0.07 | COc1ccc(S(=O)(=O)N(Cc2cn(CCOCCOCCOCCOS(=O)(=O)c3ccc(C)cc3)nn2)[C@@H](C(=O)NO)C(C)C)cc1
2 | 0.04 | 0.05 | 0.04 | 0.1 | COc1ccc(S(=O)(=O)N(Cc2cn(CCOCCOCCOCCF)nn2)[C@@H](C(=O)NO)C(C)C)cc1
3 | 9 | 0.9 | 6 | 1.2 | COc1ccc(S(=O)(=O)N(Cc2cn(CCOCCOCCOCCN=[N+]=[N-])nn2)[C@@H](C(=O)NO)C(C)C)cc1
4 | 5 | 4 | 1 | 3 | COc1ccc(S(=O)(=O)N(Cc2cn(CCOCCOCCOCCOc3cccnc3F)nn2)[C@@H](C(=O)NO)C(C)C)cc1
